{"source": "ChEMBL document CHEMBL4422632", "about": "“Design of Novel Inhibitors of Human Thymidine Phosphorylase: Synthesis, Enzyme Inhibition, in Vitro Toxicity, and Impact on Human Glioblastoma Cancer” (J Med Chem, 2019)", "key": {"[1]": {"experiment": "Cytotoxicity against human U87MG cells assessed as cell viability at 25 uM after 72 hrs by neutral red uptake-based assay relative to control", "design": "species or system U-87MG ATCC", "conditions": "read-out: Activity", "summary_of_the_method": "(§1)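 Cells kept in DMEM with 10% heat-inactivated FBS, 1% penicillin-streptomycin and 0.1% fungizone at 37 °C, 5% CO₂. U-87 MG seeded at 2 x 10^3 cells/well, RAW 264.7 at 5 x 10^2, adhered 24 h, then exposed 72 h. MTT: 1 mg/mL for 3 h, formazan in DMSO, A595. NRU: 25 μg/mL dye, 3 h, ethanol:acetic acid:water desorb. Untreated wells = 100%; three to five independent experiments in triplicate.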"}, "[2]": {"experiment": "Cytotoxicity against human U87MG cells assessed as cell viability at 1000 uM after 72 hrs by MTT assay relative to control", "format": "cell-based, U-87MG ATCC", "conditions": "read-out: Activity", "summary_of_the_method": "(§2)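 Cells grown in DMEM with 10% FBS at 37 °C, 5% CO₂; seeded 2 x 10³ cells/well, adhered 24 h, then exposed 72 h. MTT: 1 mg/mL for 3 h, formazan in DMSO, absorbance 595 nm. NRU: neutral red 25 µg/mL in serum-free medium for 3 h, desorbed in ethanol:acetic acid:water. Viability as % of untreated control; mean ± SEM of three to five independent experiments in triplicate.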"}, "[3]": {"test_system": "U-87 MG", "experiment": "Anti-angiogenic activity in tumor of human U87MG cells xenografted in nude BALB/c mouse assessed as reduction in VEGF staining at 50 mg/kg, ip administered for 14 days by immunohistochemistry", "format": "functional, organism-based", "conditions": "U-87MG ATCC", "summary_of_the_method": "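Male nude mice bearing subcutaneous right-flank xenografts of 5 x 10⁵ U-87 MG cells; dosing began at about 50 mm³ tumors, ip daily for 14 days. Tumors formalin-fixed, paraffin sections 3 µm; citrate pH 6 antigen retrieval at 95-98 °C; primary antibody overnight at 4 °C, HRP secondary, DAB. Positive area quantified by optical density at x200, 4 images per tumor; mean ± SEM, one-way ANOVA with Dunnett.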"}, "[4]": {"experiment": "Cytotoxicity against human HepG2 cells assessed as cell viability at 50 uM after 72 hrs by MTT assay relative to control", "format": "cell-based", "conditions": "read-out: Activity", "summary_of_the_method": "as §2"}, "[5]": {"experiment": "Cytotoxicity against human U87MG cells assessed as cell viability at 250 uM after 72 hrs by MTT assay relative to control", "format": "cell-based, U-87MG ATCC", "conditions": "read-out: Activity", "summary_of_the_method": "as §1"}, "[6]": {"experiment": "Cytotoxicity against human HaCaT cells assessed as cell viability at 100 uM after 72 hrs by MTT assay relative to control", "format": "cell-based", "conditions": "read-out: Activity", "summary_of_the_method": "as §2"}, "[7]": {"experiment": "Cytotoxicity against human HepG2 cells assessed as cell viability at 25 uM after 72 hrs by MTT assay relative to control", "format": "cell-based", "conditions": "read-out: Activity", "summary_of_the_method": "as §2"}, "[8]": {"experiment": "Cytotoxicity against African green monkey Vero cells assessed as cell viability at 1000 uM after 72 hrs by MTT assay relative to control", "format": "cell-based", "conditions": "chlorocebus sabaeus, read-out: Activity", "summary_of_the_method": "as §2"}, "[9]": {"experiment": "Cytotoxicity against African green monkey Vero cells assessed as cell viability at 25 uM after 72 hrs by neutral red uptake-based assay relative to control", "conditions": "chlorocebus sabaeus, read-out: Activity", "summary_of_the_method": "as §2"}, "[10]": {"experiment": "Cytotoxicity against human U87MG cells assessed as cell viability at 250 uM after 72 hrs by neutral red uptake-based assay relative to control", "design": "species or system U-87MG ATCC", "conditions": "read-out: Activity", "summary_of_the_method": "as §1"}, "[11]": {"experiment": "Cytotoxicity against human U87MG cells assessed as cell viability at 500 uM after 72 hrs by MTT assay relative to control", "format": "cell-based, U-87MG ATCC", "conditions": "read-out: Activity", "summary_of_the_method": "as §1"}, "[12]": {"experiment": "Cytotoxicity against human HepG2 cells assessed as cell viability at 50 uM after 72 hrs by neutral red uptake-based assay relative to control", "conditions": "read-out: Activity", "summary_of_the_method": "as §2"}, "[13]": {"test_system": "U-87 MG", "experiment": "Anti-angiogenic activity in tumor of human U87MG cells xenografted in nude BALB/c mouse assessed as reduction in number of blood vessels at 50 mg/kg, ip administered for 14 days by hematoxylin and eosin-staining based light microscopy co-treated with temozolamide", "format": "functional, organism-based", "conditions": "U-87MG ATCC", "summary_of_the_method": "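U-87 MG flank xenografts (5 x 10⁵ cells) in male nude mice; ip treatment daily from about 50 mm³ for 14 days, with temozolomide at 50 mg/kg/day in the co-treatment arm. Vessel density counted on HE-stained 3 µm sections by hot-spot method, mean of four fields per tumor at x200, avoiding gross haemorrhage. One-way ANOVA/Dunnett.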"}, "[14]": {"experiment": "Cytotoxicity against African green monkey Vero cells assessed as cell viability at 50 uM after 72 hrs by MTT assay relative to control", "format": "cell-based", "conditions": "chlorocebus sabaeus, read-out: Activity", "summary_of_the_method": "as §2"}, "[15]": {"experiment": "Cytotoxicity against mouse RAW264.7 cells assessed as cell viability at 25 uM after 72 hrs by MTT assay relative to control", "format": "cell-based", "conditions": "read-out: Activity", "summary_of_the_method": "as §1"}, "[16]": {"experiment": "Elimination half life in CF1 mouse at 50 mg/kg, ip by non-compartmental analysis", "format": "ADME, organism-based", "conditions": "in vivo"}, "[17]": {"test_system": "U-87 MG", "experiment": "Antitumor activity against human U87MG cells xenografted in BALB/c nude mouse assessed as tumor growth inhibition 50 mg/kg/day, ip administered for 14 days co-treated with temozolamide", "format": "functional, organism-based", "conditions": "U-87MG ATCC", "summary_of_the_method": "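5 x 10⁵ U-87 MG cells implanted subcutaneously in right flank of male BALB/c nude mice; at about 50 mm³, randomized to saline or ip 50 mg/kg/day, with temozolomide 50 mg/kg/day in the combination arm, for 14 days. Relative tumor volume = volume on day / day 0; TGI on day 14 = [1 − RTV treated/RTV control] x 100. Two-way ANOVA with Bonferroni.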"}, "[18]": {"experiment": "Cytotoxicity against human HaCaT cells assessed as cell viability at 50 uM after 72 hrs by MTT assay relative to control", "format": "cell-based", "conditions": "read-out: Activity", "summary_of_the_method": "as §2"}, "[19]": {"target": "Cytochrome P450 2C19 (Homo sapiens, UniProt P33261)", "sequence (P33261 whole entry)": "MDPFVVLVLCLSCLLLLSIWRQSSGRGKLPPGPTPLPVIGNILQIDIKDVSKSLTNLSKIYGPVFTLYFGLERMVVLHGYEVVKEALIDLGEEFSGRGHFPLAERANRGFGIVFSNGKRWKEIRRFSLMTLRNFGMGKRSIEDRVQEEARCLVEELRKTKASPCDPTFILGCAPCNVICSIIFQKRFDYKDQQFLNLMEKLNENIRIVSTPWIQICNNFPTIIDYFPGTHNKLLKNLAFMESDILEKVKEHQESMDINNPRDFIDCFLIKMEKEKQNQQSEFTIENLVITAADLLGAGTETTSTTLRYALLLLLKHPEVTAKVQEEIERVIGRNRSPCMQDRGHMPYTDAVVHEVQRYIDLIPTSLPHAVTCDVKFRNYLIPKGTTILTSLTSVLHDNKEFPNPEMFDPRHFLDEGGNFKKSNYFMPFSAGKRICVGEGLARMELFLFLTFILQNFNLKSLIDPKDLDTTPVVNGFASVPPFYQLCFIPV", "experiment": "Inhibition of CYP2C19 in human liver microsomes by HPLC-MS/MS analysis", "format": "ADME"}, "[20]": {"experiment": "Cytotoxicity against mouse RAW264.7 cells assessed as cell viability at 1000 uM after 72 hrs by neutral red uptake-based assay relative to control", "conditions": "read-out: Activity", "summary_of_the_method": "as §1"}, "[21]": {"experiment": "Cytotoxicity against human HepG2 cells assessed as cell viability at 1000 uM after 72 hrs by neutral red uptake-based assay relative to control", "conditions": "read-out: Activity", "summary_of_the_method": "as §2"}, "[22]": {"experiment": "Cytotoxicity against human HepG2 cells assessed as cell viability at 500 uM after 72 hrs by neutral red uptake-based assay relative to control", "conditions": "read-out: Activity", "summary_of_the_method": "as §2"}, "[23]": {"experiment": "Cytotoxicity against human HepG2 cells assessed as cell viability at 250 uM after 72 hrs by neutral red uptake-based assay relative to control", "conditions": "read-out: Activity", "summary_of_the_method": "as §2"}, "[24]": {"experiment": "Cytotoxicity against African green monkey Vero cells assessed as cell viability at 25 uM after 72 hrs by MTT assay relative to control", "format": "cell-based", "conditions": "chlorocebus sabaeus, read-out: Activity", "summary_of_the_method": "as §2"}, "[25]": {"experiment": "AUMCt in CF1 mouse at 50 mg/kg, ip by non-compartmental analysis", "format": "ADME, organism-based", "conditions": "in vivo", "summary_of_the_method": "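Male CF1 mice, single ip 50 mg/kg in 0.9% saline, 3 animals per time point sampled 0.03–2 h; heparinized blood. AUMC0→t computed by trapezoidal rule to last point (2 h); non-compartmental analysis.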"}, "[26]": {"experiment": "Cytotoxicity against human HaCaT cells assessed as cell viability at 50 uM after 72 hrs by neutral red uptake-based assay relative to control", "conditions": "read-out: Activity", "summary_of_the_method": "as §2"}, "[27]": {"experiment": "Cytotoxicity against mouse RAW264.7 cells assessed as cell viability at 250 uM after 72 hrs by neutral red uptake-based assay relative to control", "conditions": "read-out: Activity", "summary_of_the_method": "as §1"}, "[28]": {"experiment": "Half life in human liver S9 fraction at 2 uM up to 30 mins in presence of NADPH by HPLC-MS/MS analysis", "format": "ADME, subcellular"}, "[29]": {"experiment": "Cytotoxicity against African green monkey Vero cells assessed as cell viability at 500 uM after 72 hrs by neutral red uptake-based assay relative to control", "conditions": "chlorocebus sabaeus, read-out: Activity", "summary_of_the_method": "as §2"}}, "note": "The source made the active and inactive calls. The calls are words filed in the database; no cut-off is given here.", "data": [{"smiles": "O=c1[nH]c(CNC(CO)CO)c(I)c(=O)[nH]1", "values": [{"measurement": "viability at 72 h, 25 µM", "setting": "[1]", "value": 99, "unit": "%"}, {"measurement": "viability at 72 h, 1000 µM", "setting": "[2]", "value": 83, "unit": "%"}, {"measurement": "Activity", "setting": "[3]", "value": "Active"}, {"measurement": "viability at 72 h, 50 µM", "setting": "[4]", "value": 100, "unit": "%"}, {"measurement": "viability at 72 h, 250 µM", "setting": "[5]", "value": 97, "unit": "%"}, {"measurement": "viability at 72 h, 100 µM", "setting": "[6]", "value": 98, "unit": "%"}, {"measurement": "viability at 72 h, 25 µM", "setting": "[7]", "value": 103, "unit": "%"}, {"measurement": "viability at 72 h, 1000 µM", "setting": "[8]", "value": 75, "unit": "%"}, {"measurement": "viability at 72 h, 25 µM", "setting": "[9]", "value": 108, "unit": "%"}, {"measurement": "viability at 72 h, 250 µM", "setting": "[10]", "value": 98, "unit": "%"}, {"measurement": "viability at 72 h, 500 µM", "setting": "[11]", "value": 89, "unit": "%"}, {"measurement": "viability at 72 h, 50 µM", "setting": "[12]", "value": 103, "unit": "%"}, {"measurement": "Activity", "setting": "[13]", "value": "Active"}, {"measurement": "viability at 72 h, 50 µM", "setting": "[14]", "value": 97, "unit": "%"}, {"measurement": "viability at 72 h, 25 µM", "setting": "[15]", "value": 103, "unit": "%"}, {"measurement": "beta t1/2", "setting": "[16]", "value": 30, "unit": "min"}, {"measurement": "TGI", "setting": "[17]", "value": "Active"}, {"measurement": "viability at 72 h, 50 µM", "setting": "[18]", "value": 95, "unit": "%"}, {"measurement": "IC50", "setting": "[19]", "value": "> 100", "unit": "µM"}, {"measurement": "viability at 72 h, 1000 µM", "setting": "[20]", "value": 48, "unit": "%"}, {"measurement": "viability at 72 h, 1000 µM", "setting": "[21]", "value": 81, "unit": "%"}, {"measurement": "viability at 72 h, 500 µM", "setting": "[22]", "value": 96, "unit": "%"}, {"measurement": "viability at 72 h, 250 µM", "setting": "[23]", "value": 98, "unit": "%"}, {"measurement": "viability at 72 h, 25 µM", "setting": "[24]", "value": 101, "unit": "%"}, {"measurement": "AUMCt", "setting": "[25]", "value": 6.3, "unit": "µg·h²/mL"}, {"measurement": "viability at 72 h, 50 µM", "setting": "[26]", "value": 110, "unit": "%"}, {"measurement": "viability at 72 h, 250 µM", "setting": "[27]", "value": 85, "unit": "%"}, {"measurement": "half-life at 2 µM", "setting": "[28]", "value": 28.1, "unit": "min"}, {"measurement": "viability at 72 h, 500 µM", "setting": "[29]", "value": 90, "unit": "%"}]}]}
